PubChem BioAssay AID504519 (The Scripps Research Institute Molecular Screening Center, 2011)
Activity calls are given as the source filed them.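 Rule for the calls: active = labelling ratio, compound over solvent, at most 0.5 for PAFAH2 while all off-target serine hydrolases stay above 0.5; inactive = the rest.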

Key:
Assay in all cases: SILAC ABPP target and off-target inhibition profile – LC-MS, BW5147 murine T cells, selectivity assay for PAFAH2 inhibitor project, late-stage follow-up (AID 504519)
LYPLA3 = settings: active compounds read low
How it was run: (§1)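 Assay system: murine T-cell hybridoma line derived from BW5147, SILAC-labeled (light or heavy); benchmarks: heavy DMSO-treated cells as reference; read-out basis: Per-protein light/heavy peptide intensity ratio, 1 meaning no inhibition; measured by: MudPIT LC/LC-MS/MS after biotin enrichment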

ABHD12 = settings: active compounds read low
How it was run: as §1

CTSA = settings: active compounds read low
How it was run: as §1

ESD = settings: active compounds read low
How it was run: as §1

ABHD10 = settings: active compounds read low
How it was run: as §1

[1] = biological target: Prolyl endopeptidase (Mus musculus) (UniProt Q9QUR6); settings: PREP, active compounds read low
Sequence of Prolyl endopeptidase (Mus musculus) (Q9QUR6 whole entry, looked up): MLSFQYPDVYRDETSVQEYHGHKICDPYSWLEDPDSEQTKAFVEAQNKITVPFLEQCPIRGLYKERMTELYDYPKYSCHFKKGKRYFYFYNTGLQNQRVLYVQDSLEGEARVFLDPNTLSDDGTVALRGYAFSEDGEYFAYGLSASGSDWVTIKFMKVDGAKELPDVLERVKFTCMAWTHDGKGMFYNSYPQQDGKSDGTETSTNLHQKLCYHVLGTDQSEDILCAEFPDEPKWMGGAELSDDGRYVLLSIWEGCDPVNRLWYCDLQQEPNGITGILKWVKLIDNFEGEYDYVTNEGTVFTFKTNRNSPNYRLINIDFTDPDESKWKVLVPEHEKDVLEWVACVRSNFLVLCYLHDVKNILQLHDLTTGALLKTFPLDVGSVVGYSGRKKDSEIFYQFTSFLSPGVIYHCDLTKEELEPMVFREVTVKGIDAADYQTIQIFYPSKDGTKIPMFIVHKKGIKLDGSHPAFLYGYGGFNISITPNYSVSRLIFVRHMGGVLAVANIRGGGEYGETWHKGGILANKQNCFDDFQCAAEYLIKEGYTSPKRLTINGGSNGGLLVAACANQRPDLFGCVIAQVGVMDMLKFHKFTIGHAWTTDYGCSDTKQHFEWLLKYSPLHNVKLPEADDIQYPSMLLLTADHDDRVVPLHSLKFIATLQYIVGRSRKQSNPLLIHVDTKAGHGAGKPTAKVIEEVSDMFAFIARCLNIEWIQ
How it was run: as §1

PAFAH1B3 = settings: active compounds read low
How it was run: as §1

LACTB = settings: active compounds read low
How it was run: as §1

ABHD11 = settings: active compounds read low
How it was run: as §1

DPP9 = settings: active compounds read low
How it was run: as §1

PLA2G6 = settings: active compounds read low
How it was run: as §1

APEH = settings: active compounds read low
How it was run: as §1

DPP7 = settings: active compounds read low
How it was run: as §1

FAM108C = settings: active compounds read low
How it was run: as §1

SIAE = settings: active compounds read low
How it was run: as §1

DPP4 = settings: active compounds read low
How it was run: as §1

SERHL = settings: active compounds read low
How it was run: as §1

[2] = biological target: Platelet-activating factor acetylhydrolase 2, cytoplasmic (Mus musculus) (UniProt Q8VDG7); settings: PAFAH2, active compounds read low
Sequence of Platelet-activating factor acetylhydrolase 2, cytoplasmic (Mus musculus) (Q8VDG7 whole entry, looked up): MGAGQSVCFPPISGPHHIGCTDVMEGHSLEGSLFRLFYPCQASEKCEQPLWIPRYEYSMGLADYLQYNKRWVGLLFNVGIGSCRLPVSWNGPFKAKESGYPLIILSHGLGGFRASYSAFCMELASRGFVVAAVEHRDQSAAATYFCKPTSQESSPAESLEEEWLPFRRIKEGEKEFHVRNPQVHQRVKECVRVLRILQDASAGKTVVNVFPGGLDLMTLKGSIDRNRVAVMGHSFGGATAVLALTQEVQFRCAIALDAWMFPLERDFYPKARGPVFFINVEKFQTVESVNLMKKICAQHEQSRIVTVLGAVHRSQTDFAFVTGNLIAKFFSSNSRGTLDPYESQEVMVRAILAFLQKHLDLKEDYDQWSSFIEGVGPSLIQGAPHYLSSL
How it was run: as §1

FAM108A = settings: active compounds read low
How it was run: as §1

ACOT2 = settings: active compounds read low
How it was run: as §1

PRCP = settings: active compounds read low
How it was run: as §1

PPME1 = settings: active compounds read low
How it was run: as §1

ACOT7 = settings: active compounds read low
How it was run: as §1

AADACL1 = settings: active compounds read low
How it was run: as §1

FAAH = settings: active compounds read low
How it was run: as §1

PREPL = settings: active compounds read low
How it was run: as §1

ABHD6 = settings: active compounds read low
How it was run: as §1

PNPLA6 = settings: active compounds read low
How it was run: as §1

LYPLA1 = settings: active compounds read low
How it was run: as §1

DPP8 = settings: active compounds read low
How it was run: as §1

ACOT1 = settings: active compounds read low
How it was run: as §1

FASN = settings: active compounds read low
How it was run: as §1

BAT5 = settings: active compounds read low
How it was run: as §1

LIPA = settings: active compounds read low
How it was run: as §1

LYPLA2 = settings: active compounds read low
How it was run: as §1

PNPLA7 = settings: active compounds read low
How it was run: as §1

FAM108B1 = settings: active compounds read low
How it was run: as §1

IAH1 = settings: active compounds read low
How it was run: as §1

PAFAH1B2 = settings: active compounds read low
How it was run: as §1

PARL = settings: active compounds read low
How it was run: as §1

DDHD1 = settings: active compounds read low
How it was run: as §1

ABHD13 = settings: active compounds read low
How it was run: as §1

SILAC ratio inhibitor/DMSO (LYPLA3): 1.3 (inactive)
SILAC ratio inhibitor/DMSO (ABHD12): 1.3 (inactive)
SILAC ratio inhibitor/DMSO (CTSA): 1.1 (inactive)
SILAC ratio inhibitor/DMSO (ESD): 1 (inactive)
SILAC ratio inhibitor/DMSO (ABHD10): 1.4 (inactive)
SILAC ratio inhibitor/DMSO [1]: 1.3 (inactive)
SILAC ratio inhibitor/DMSO (PAFAH1B3): 1.3 (inactive)
SILAC ratio inhibitor/DMSO (LACTB): 1.3 (inactive)
SILAC ratio inhibitor/DMSO (ABHD11): 1.4 (inactive)
SILAC ratio inhibitor/DMSO (DPP9): 1.3 (inactive)
SILAC ratio inhibitor/DMSO (PLA2G6): 0.91 (inactive)
SILAC ratio inhibitor/DMSO (APEH): 1 (inactive)
SILAC ratio inhibitor/DMSO (DPP7): 1.2 (inactive)
SILAC ratio inhibitor/DMSO (FAM108C): 1.3 (inactive)
SILAC ratio inhibitor/DMSO (SIAE): 1.3 (inactive)
SILAC ratio inhibitor/DMSO (DPP4): 1.2 (inactive)
SILAC ratio inhibitor/DMSO (SERHL): 1.1 (inactive)
SILAC ratio inhibitor/DMSO [2]: 0
SILAC ratio inhibitor/DMSO (FAM108A): 1.1 (inactive)
SILAC ratio inhibitor/DMSO (ACOT2): 1.2 (inactive)
SILAC ratio inhibitor/DMSO (PRCP): 1.4 (inactive)
SILAC ratio inhibitor/DMSO (PPME1): 1.2 (inactive)
SILAC ratio inhibitor/DMSO (ACOT7): 1.2 (inactive)
SILAC ratio inhibitor/DMSO (AADACL1): 1.3 (inactive)
SILAC ratio inhibitor/DMSO (FAAH): 1.3 (inactive)
SILAC ratio inhibitor/DMSO (PREPL): 1.3 (inactive)
SILAC ratio inhibitor/DMSO (ABHD6): 0.59 (inactive)
SILAC ratio inhibitor/DMSO (PNPLA6): 1.6 (inactive)
SILAC ratio inhibitor/DMSO (LYPLA1): 1.3 (inactive)
SILAC ratio inhibitor/DMSO (DPP8): 1.3 (inactive)
SILAC ratio inhibitor/DMSO (ACOT1): 1.2 (inactive)
SILAC ratio inhibitor/DMSO (FASN): 1.3 (inactive)
SILAC ratio inhibitor/DMSO (BAT5): 1.3 (inactive)
SILAC ratio inhibitor/DMSO (LIPA): 1.6 (inactive)
SILAC ratio inhibitor/DMSO (LYPLA2): 1.4 (inactive)
SILAC ratio inhibitor/DMSO (PNPLA7): 1.6 (inactive)
SILAC ratio inhibitor/DMSO (FAM108B1): 1.2 (inactive)
SILAC ratio inhibitor/DMSO (IAH1): 1.2 (inactive)
SILAC ratio inhibitor/DMSO (PAFAH1B2): 1.2 (inactive)
SILAC ratio inhibitor/DMSO (PARL): 1.2 (inactive)
SILAC ratio inhibitor/DMSO (DDHD1): 1.4 (inactive)
SILAC ratio inhibitor/DMSO (ABHD13): 1.2 (inactive)
SMILES: O=C(N1CCCC1)n1ncc(-c2ccc(-c3ccccc3)cc2)n1
